From ChEMBL document CHEMBL1255500, “Safety and pharmacokinetics of the antiorthopoxvirus compound ST-246 following repeat oral dosing in healthy adult subjects” (Antimicrob Agents Chemother, 2010)

Columns and labels:
[1] = system: Homo sapiens; experiment: Toxicity in healthy human assessed as incidence of fatigue at 250 mg/day, po administered for 21 days; format: organism-based; conditions: in vivo, 504 h
How it was run: (§1)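 Randomized, double-blind, placebo-controlled escalating study; 8 active and 2 placebo subjects per dose group, oral daily dosing after a standard light meal for 21 days. Safety was followed through adverse event reporting, vital signs, physical exam, hematology, blood chemistry, urinalysis and ECGs, with clinic visits at weeks 1 to 3. Laboratory AEs were graded by DAIDS criteria. Results are the number and percentage of subjects reporting each treatment-emergent AE.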

[2] = system: Homo sapiens; experiment: Toxicity in healthy human assessed as incidence of urticaria at 400 mg/day, po administered for 21 days; format: organism-based; conditions: in vivo, 504 h; how it was run: as §1
[3] = system: Homo sapiens; experiment: Toxicity in healthy human assessed as incidence of fatigue at 400 mg/day, po administered for 21 days; format: organism-based; conditions: in vivo, 504 h; how it was run: as §1
[4] = Cmax in healthy human at 400 mg/day, po administered for 21 days measured at day 6; format: ADME, organism-based; parameters: dose 400 mg/day, route oral; conditions: in vivo
How it was run: (§2)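 Healthy adult volunteers, 8 per dose group, in the nonfasted state. Each took one oral dose daily for 21 days, within 30 min after a standard light meal (400 to 450 cal, ~25% fat). Venous blood was drawn predose and postdose on days 1, 6 and 21. Plasma was stored at −70°C and assayed by validated LC-MS/MS with an analog internal standard (range 50 to 4,000 ng/ml). AUCtau and Cmax were obtained by noncompartmental analysis.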

[5] = system: Homo sapiens; experiment: Toxicity in healthy human assessed as incidence of dry mouth at 400 mg/day, po administered for 21 days; format: organism-based; conditions: in vivo, 504 h; how it was run: as §1
[6] = system: Homo sapiens; experiment: Toxicity in healthy human assessed as incidence of nausea at 400 mg/day, po administered for 21 days; format: organism-based; conditions: in vivo, 504 h; how it was run: as §1
[7] = Cmax in healthy human at 400 mg/day, po administered for 21 days measured at day 1; format: ADME, organism-based; parameters: dose 400 mg/day, route oral; conditions: in vivo; how it was run: as §2
[8] = Half life in healthy human at 400 mg/day, po administered for 21 days measured at day 21; format: ADME, organism-based; conditions: in vivo
How it was run: (§3)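 Phase I randomized, double-blind, placebo-controlled escalating multiple-dose study; 8 nonfasting healthy adults per dose group, one oral dose daily within 30 min after a standard light meal (400 to 450 cal, ~25% fat) for 21 days. Plasma was sampled serially on days 1, 6 and 21 (72 h after the last dose) and stored at −70°C. ST-246 was measured by validated LC-MS/MS with an analog internal standard (plasma range 50 to 4,000 ng/ml). Parameters (AUCtau, Cmax, Tmax, t1/2) came from noncompartmental analysis.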

[9] = system: Homo sapiens; experiment: Toxicity in healthy human assessed as incidence of dry mouth at 250 mg/day, po administered for 21 days; format: organism-based; conditions: in vivo, 504 h; how it was run: as §1
[10] = Tmax in healthy human at 250 to 800 mg/day, po administered for 21 days measured at day 6; format: ADME, organism-based; conditions: in vivo; how it was run: as §3
[11] = system: Homo sapiens; experiment: Toxicity in healthy human assessed as incidence of abnormal eye sensation at 800 mg/day, po administered for 21 days; format: organism-based; conditions: in vivo, 504 h; how it was run: as §1
[12] = Cmax in healthy human at 800 mg/day, po administered for 21 days measured at day 1; format: ADME, organism-based; parameters: dose 800 mg/day, route oral; conditions: in vivo; how it was run: as §2
[13] = system: Homo sapiens; experiment: Toxicity in healthy human assessed as incidence of treatment-emergent adverse events at 250 mg/day, po administered for 21 days; format: organism-based; conditions: in vivo, 504 h; how it was run: as §1
[14] = AUC in healthy human at 400 mg/day, po administered for 21 days measured at day 21; format: ADME, organism-based; parameters: dose 400 mg/day, route oral; conditions: plasma; how it was run: as §3
[15] = system: Homo sapiens; experiment: Toxicity in healthy human assessed as incidence of urticaria at 800 mg/day, po administered for 21 days; format: organism-based; conditions: in vivo, 504 h; how it was run: as §1
[16] = Half life in healthy human at 250 mg/day, po administered for 21 days measured at day 21; format: ADME, organism-based; conditions: in vivo
How it was run: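 Healthy nonfasted volunteers took one oral dose daily for 21 days after a standard light meal. Plasma was sampled for 72 h after the last dose on day 21 (days 21 to 24) and quantified by validated LC-MS/MS. Terminal t1/2 was derived noncompartmentally from the observed elimination rate constant (λz), and mean and median were given.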

[17] = AUC in healthy human at 400 mg/day, po administered for 21 days measured at day 1; format: ADME, organism-based; conditions: plasma; how it was run: as §3
[18] = system: Homo sapiens; experiment: Toxicity in healthy human assessed as incidence of flatulence at 800 mg/day, po administered for 21 days; format: organism-based; conditions: in vivo, 504 h; how it was run: as §1
[19] = system: Homo sapiens; experiment: Toxicity in healthy human assessed as incidence of abnormal eye sensation at 250 mg/day, po administered for 21 days; format: organism-based; conditions: in vivo, 504 h; how it was run: as §1
[20] = Cmax in healthy human at 400 mg/day, po administered for 21 days measured at day 21; format: ADME, organism-based; conditions: in vivo; how it was run: as §3
[21] = Tmax in healthy human at 250 to 800 mg/day, po administered for 21 days measured at day 1; format: ADME, organism-based; conditions: in vivo; how it was run: as §3
[22] = AUC in healthy human at 800 mg/day, po administered for 21 days measured at day 21; format: ADME, organism-based; conditions: plasma; how it was run: as §2
[23] = Half life in healthy human at 800 mg/day, po administered for 21 days measured at day 21; format: ADME, organism-based; conditions: in vivo; how it was run: as §3
[24] = system: Homo sapiens; experiment: Toxicity in healthy human assessed as incidence of abnormal eye sensation at 400 mg/day, po administered for 21 days; format: organism-based; conditions: in vivo, 504 h; how it was run: as §1
[25] = system: Homo sapiens; experiment: Toxicity in healthy human assessed as incidence of treatment-emergent adverse events at 800 mg/day, po administered for 21 days; format: organism-based; conditions: in vivo, 504 h; how it was run: as §1
[26] = AUC in healthy human at 250 mg/day, po administered for 21 days measured at day 21; format: ADME, organism-based; conditions: plasma; how it was run: as §2
[27] = system: Homo sapiens; experiment: Toxicity in healthy human assessed as incidence of somnolence at 250 mg/day, po administered for 21 days; format: organism-based; conditions: in vivo, 504 h; how it was run: as §1
[28] = AUC in healthy human at 400 mg/day, po administered for 21 days measured at day 6; format: ADME, organism-based; conditions: plasma; how it was run: as §2
[29] = system: Homo sapiens; experiment: Toxicity in healthy human assessed as incidence of dry mouth at 800 mg/day, po administered for 21 days; format: organism-based; conditions: in vivo, 504 h; how it was run: as §1
[30] = system: Homo sapiens; experiment: Toxicity in healthy human assessed as incidence of fatigue at 800 mg/day, po administered for 21 days; format: organism-based; conditions: in vivo, 504 h; how it was run: as §1
[31] = system: Homo sapiens; experiment: Toxicity in healthy human assessed as incidence of urticaria at 250 mg/day, po administered for 21 days; format: organism-based; conditions: in vivo, 504 h; how it was run: as §1
[32] = Cmax in healthy human at 250 mg/day, po administered for 21 days measured at day 6; format: ADME, organism-based; parameters: dose 250 mg/day, route oral; conditions: in vivo; how it was run: as §2
[33] = Tmax in healthy human at 250 to 800 mg/day, po administered for 21 days measured at day 21; format: ADME, organism-based; conditions: in vivo; how it was run: as §3
[34] = AUC in healthy human at 250 mg/day, po administered for 21 days measured at day 1; format: ADME, organism-based; conditions: plasma; how it was run: as §3
[35] = AUC in healthy human at 250 mg/day, po administered for 21 days measured at day 6; format: ADME, organism-based; conditions: plasma; how it was run: as §2
[36] = system: Homo sapiens; experiment: Toxicity in healthy human assessed as incidence of nausea at 250 mg/day, po administered for 21 days; format: organism-based; conditions: in vivo, 504 h; how it was run: as §1
[37] = system: Homo sapiens; experiment: Toxicity in healthy human assessed as incidence of headache at 250 mg/day, po administered for 21 days; format: organism-based; conditions: in vivo, 504 h; how it was run: as §1
[38] = system: Homo sapiens; experiment: Toxicity in healthy human assessed as incidence of nausea at 800 mg/day, po administered for 21 days; format: organism-based; conditions: in vivo, 504 h; how it was run: as §1
[39] = system: Homo sapiens; experiment: Toxicity in healthy human assessed as incidence of headache at 400 mg/day, po administered for 21 days; format: organism-based; conditions: in vivo, 504 h; how it was run: as §1
[40] = Cmax in healthy human at 250 mg/day, po administered for 21 days measured at day 1; format: ADME, organism-based; parameters: dose 250 mg/day, route oral; conditions: in vivo; how it was run: as §2
[41] = Cmax in healthy human at 800 mg/day, po administered for 21 days measured at day 6; format: ADME, organism-based; parameters: dose 800 mg/day, route oral; conditions: in vivo; how it was run: as §2
[42] = AUC in healthy human at 800 mg/day, po administered for 21 days measured at day 6; format: ADME, organism-based; conditions: plasma; how it was run: as §2
[43] = AUC in healthy human at 800 mg/day, po administered for 21 days measured at day 1; format: ADME, organism-based; conditions: plasma; how it was run: as §2
[44] = system: Homo sapiens; experiment: Toxicity in healthy human assessed as incidence of somnolence at 800 mg/day, po administered for 21 days; format: organism-based; conditions: in vivo, 504 h; how it was run: as §1
[45] = system: Homo sapiens; experiment: Toxicity in healthy human assessed as incidence of flatulence at 250 mg/day, po administered for 21 days; format: organism-based; conditions: in vivo, 504 h; how it was run: as §1
[46] = system: Homo sapiens; experiment: Toxicity in healthy human assessed as incidence of somnolence at 400 mg/day, po administered for 21 days; format: organism-based; conditions: in vivo, 504 h; how it was run: as §1
[47] = system: Homo sapiens; experiment: Toxicity in healthy human assessed as incidence of flatulence at 400 mg/day, po administered for 21 days; format: organism-based; conditions: in vivo, 504 h; how it was run: as §1
[48] = system: Homo sapiens; experiment: Toxicity in healthy human assessed as incidence of headache at 800 mg/day, po administered for 21 days; format: organism-based; conditions: in vivo, 504 h; how it was run: as §1

O=C(NN1C(=O)[C@@H]2[C@@H]3C=C[C@@H]([C@H]4C[C@@H]34)[C@@H]2C1=O)c1ccc(C(F)(F)F)cc1 [TECOVIRIMAT]
Activity [1]: 12.5%
Activity [2]: 0%
Activity [3]: 0%
Cmax [4]: 1300 ng/mL
Activity [5]: 0%
Activity [6]: 0%
Cmax [7]: 1390 ng/mL
half-life [8]: 19.8 h
Activity [9]: 0%
Tmax [10]: 2.63 h
Activity [11]: 12.5%
Cmax [12]: 2280 ng/mL
Activity [13]: 75%
AUC at 504 h [14]: 16200 ng·h/mL
Activity [15]: 0%
half-life [16]: 18.8 h
AUC at 504 h [17]: 13100 ng·h/mL
Activity [18]: 25%
Activity [19]: 0%
Cmax [20]: 1460 ng/mL
Tmax [21]: 2.88 h
AUC at 504 h [22]: 22700 ng·h/mL
half-life [23]: 20.7 h
Activity [24]: 0%
Activity [25]: 62.5%
AUC at 504 h [26]: 10100 ng·h/mL
Activity [27]: 0%
AUC at 504 h [28]: 15400 ng·h/mL
Activity [29]: 12.5%
Activity [30]: 0%
Activity [31]: 0%
Cmax [32]: 1210 ng/mL
Tmax [33]: 2.67 h
AUC at 504 h [34]: 9100 ng·h/mL
AUC at 504 h [35]: 11900 ng·h/mL
Activity [36]: 0%
Activity [37]: 37.5%
Activity [38]: 12.5%
Activity [39]: 0%
Cmax [40]: 985 ng/mL
Cmax [41]: 2340 ng/mL
AUC at 504 h [42]: 23400 ng·h/mL
AUC at 504 h [43]: 21000 ng·h/mL
Activity [44]: 12.5%
Activity [45]: 0%
Activity [46]: 0%
Activity [47]: 0%
Activity [48]: 25%
